This note sets out measurements from ChEMBL document CHEMBL3044619, “Natural fungicides from Ruta graveolens L. leaves, including a new quinolone alkaloid” (J Agric Food Chem, 2003).

In general, IC50 refers to the concentration at which inhibition is half-maximal.

Each structure is given as a SMILES string. Calls of active or inactive are those of the source. The rule behind the calls is not given here.

Test [1] relates to Colletotrichum gloeosporioides. Kind of test: Antifungal activity against Colletotrichum gloeosporioides assessed as growth inhibition at 100 uM after 48 hr by microplate photometric analysis. The format is functional. Particulars: read-out: GI. The procedure, abridged: (§1)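 96-well broth microdilution on conidia from 7–10-day PDA cultures of isolates from strawberry, grape or orchid. Conidia were in RPMI buffered with 0.165 M MOPS (pH 7). Ethanol stocks were diluted to final 30, 100 and 300 µM, with duplicate wells and compound-only blanks. Plates were incubated at 24 ± 2 °C under a 12-h photoperiod and read at A620 after 48 h. Results are % change versus untreated conidia controls, split-plot design run twice (n = 4).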

The test system of test [2] is Colletotrichum fragariae. The experiment in a line: Antifungal activity against Colletotrichum fragariae assessed as growth inhibition at 30 to 300 uM after 48 hr by microplate photometric analysis. Format: functional. The procedure, abridged:
as §1

Test [3] deals with Colletotrichum acutatum. The experiment in a line: Antifungal activity against Colletotrichum acutatum assessed as growth inhibition at 300 uM after 48 hr by microplate photometric analysis. The format is functional. The conditions noted are these: read-out: GI. The procedure, abridged:
as §1

Test [4] relates to Diaporthe ampelina. Kind of test: Antifungal activity against Diaporthe ampelina assessed as growth inhibition at 30 uM after 120 hr by microplate photometric analysis. The format is functional, organism-based. The gist of the method:
(§2)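 P. viticola was isolated from grape, and its conidia were harvested from 7–10-day PDA cultures, filtered and adjusted photometrically to 1.0 × 10^6/mL. Growth was run in RPMI broth buffered with 0.165 M MOPS (pH 7) at final 30, 100 or 300 µM (120 mM stocks in 95% ethanol), with duplicate wells, at 24 ± 2 °C under a 12-h photoperiod. A620 was read at 120 h and expressed relative to untreated conidia controls.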

In test [5] the test system is Phomopsis obscurans. Kind of test: Antifungal activity against Phomopsis obscurans assessed as growth inhibition at 30 uM after 120 hr by microplate photometric analysis. The format is functional. The conditions noted are these: Paraphomopsis obscurans, read-out: GI. The gist of the method: (§3)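 Phomopsis conidia, from strawberry or grape isolates grown 7–10 days on PDA, were tested in RPMI/0.165 M MOPS (pH 7) microtiter wells. Ethanol stocks were diluted to final 30, 100 and 300 µM, with duplicate wells and compound-only blanks. Incubation was at 24 ± 2 °C under a 12-h photoperiod, with A620 read at 120 h because germination is slow. Results are % change versus untreated conidia controls, run twice in time (n = 4).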

Test [6] concerns Botrytis cinerea. The experiment in a line: Antifungal activity against Botryotinia fuckeliana assessed as growth inhibition at 30 to 300 uM after 48 hr by microplate photometric analysis. Format: functional, organism-based. The gist of the method:
as §1

The subject of test [7] is Phomopsis obscurans. Kind of test: Antifungal activity against Phomopsis obscurans assessed as growth inhibition at 100 uM after 120 hr by microplate photometric analysis. Format: functional. The conditions noted are these: Paraphomopsis obscurans, read-out: GI. The procedure, abridged: as §3
Test [8] relates to Fusarium oxysporum. The experiment in a line: Antifungal activity against Fusarium oxysporum assessed as growth inhibition at 300 uM after 48 hr by microplate photometric analysis. Format: functional. The conditions noted are these: read-out: GI. The procedure, abridged:
as §1

For test [9], the system named is Botrytis cinerea. Kind of test: Stimulation of Botryotinia fuckeliana growth at 30 uM after 48 hr by microplate photometric analysis. Format: functional, organism-based. The procedure, abridged: (§4)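 Conidia came from 7–10-day PDA cultures (24 ± 2 °C, 12-h photoperiod) and were filtered and adjusted photometrically to 1.0 × 10^6/mL. B. cinerea was isolated from grape, C. gloeosporioides from strawberry and F. oxysporum from orchid. Growth was run in MOPS-buffered RPMI (0.165 M, pH 7) at final 30, 100 or 300 µM from 120 mM ethanol stocks, with duplicate wells, and read as A620 at 48 h. Results are % of untreated growth.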

In test [10] the test system is Phomopsis obscurans. Kind of test: Antifungal activity against Phomopsis obscurans assessed as growth inhibition at 300 uM after 120 hr by microplate photometric analysis. The format is functional. The conditions noted are these: Paraphomopsis obscurans; for inhibition of growth at 300 µM: read-out: GI. The procedure, abridged:
as §3

In test [11] the test system is Botrytis cinerea. Kind of test: Antifungal activity against Botryotinia fuckeliana assessed as growth inhibition at 300 uM after 48 hr by microplate photometric analysis. Format: functional, organism-based. The procedure, abridged:
as §4

Test [12] relates to Phomopsis obscurans. Kind of test: Stimulation of Phomopsis obscurans growth at 30 to 300 uM after 120 hr by microplate photometric analysis. The format is functional, organism-based. The conditions noted are these: Paraphomopsis obscurans. The gist of the method: as §3
Test [13] concerns Botrytis cinerea. The experiment in a line: Stimulation of Botryotinia fuckeliana growth at 30 to 300 uM after 48 hr by microplate photometric analysis. Format: functional, organism-based. The gist of the method:
as §1

The test system of test [14] is Colletotrichum acutatum. The experiment in a line: Stimulation of Colletotrichum acutatum growth at 30 uM after 48 hr by microplate photometric analysis. The format is functional. The gist of the method:
as §1

The test system of test [15] is Colletotrichum gloeosporioides. The experiment in a line: Stimulation of Colletotrichum gloeosporioides growth at 30 to 300 uM after 48 hr by microplate photometric analysis. Format: functional, organism-based. The procedure, abridged:
as §4

Test [16] concerns Diaporthe ampelina. Kind of test: Stimulation of Diaporthe ampelina growth at 30 to 300 uM after 120 hr by microplate photometric analysis. Format: functional, organism-based. The procedure, abridged:
as §2

In test [17] the test system is Diaporthe ampelina. The experiment in a line: Antifungal activity against Diaporthe ampelina assessed as growth inhibition at 300 uM after 120 hr by microplate photometric analysis. Format: functional. The conditions noted are these: read-out: GI. The procedure, abridged: as §3
Test [18] has as its system Phomopsis obscurans. The experiment in a line: Antifungal activity against Phomopsis obscurans assessed as growth inhibition at 30 to 300 uM after 120 hr by microplate photometric analysis. Format: functional, organism-based. Particulars: Paraphomopsis obscurans. The gist of the method:
as §3

Test [19] relates to Colletotrichum gloeosporioides. Kind of test: Antifungal activity against Colletotrichum gloeosporioides assessed as growth inhibition at 300 uM after 48 hr by microplate photometric analysis. Format: functional. The conditions noted are these: read-out: GI. The gist of the method:
as §1

In a further test the test system is Fusarium solani. Kind of test: Fungistatic activity against Fusarium solani assessed as growth inhibition. Format: functional, organism-based.
Test [20] relates to Diaporthe ampelina. The experiment in a line: Antifungal activity against Diaporthe ampelina assessed as growth inhibition at 30 to 300 uM after 120 hr by microplate photometric analysis. Format: functional, organism-based. The procedure, abridged: as §3
The test system of test [21] is Fusarium oxysporum. The experiment in a line: Stimulation of Fusarium oxysporum growth at 30 uM after 48 hr by microplate photometric analysis. The format is functional, organism-based. The gist of the method:
as §4

In test [22] the test system is Colletotrichum fragariae. The experiment in a line: Antifungal activity against Colletotrichum fragariae assessed as growth inhibition at 300 uM after 48 hr by microplate photometric analysis. Particulars: read-out: GI. The format is functional. The procedure, abridged:
as §1

With `Cn1c(CCCCCCc2ccc3c(c2)OCO3)cc(=O)c2ccccc21`, in test [1], the inhibition of growth at 100 µM stood at 67.7%. Moreover, the “growth inhibition (GI)” value in the test with Colletotrichum fragariae [2], with Diaporthe ampelina [4] and in the test with Botrytis cinerea [6] was “Active” in each case. Also, in the test with Colletotrichum acutatum [3], the inhibition of growth at 300 µM was 57%. For the same compound, in the test with Phomopsis obscurans [5], the inhibition of growth at 30 µM turned out to be 100%.

In the case of `CCCCCCCCCc1cc(=O)c2ccccc2[nH]1`, the inhibition of growth at 100 µM in the test on Phomopsis obscurans [7] was 100%. For the same compound, the inhibition of growth at 300 µM in the test on Fusarium oxysporum [8] worked out at 37%; in the test with Colletotrichum acutatum [3] it was 50%. For the same compound, the “growth inhibition (GI)” value in the test on Colletotrichum fragariae [2] and in the test with Diaporthe ampelina [4] was “Active” in each case. In addition, the result with Botrytis cinerea [9] was Active. In the test on Phomopsis obscurans [10], the “growth inhibition (GI)” value is “inactive”.

As to `O=c1cc(CCCCc2ccc3c(c2)OCO3)[nH]c2ccccc12`, the “growth inhibition (GI)” value with Botrytis cinerea [11] and with Diaporthe ampelina [4] was “Active” throughout. The inhibition of growth at 30 µM with Phomopsis obscurans [5] was 100%.

Turning to `O=c1cc(O)c2ccccc2o1` [4-HYDROXYCOUMARINS], the result (in the test with Phomopsis obscurans [12]; in the test on Botrytis cinerea [13]; in test [15]; in the test on Diaporthe ampelina [16]) was Active. This compound also had an Activity in the test with Colletotrichum acutatum [14] of 15%.

In the case of `CCCCNC(=O)n1c(NC(=O)OC)nc2ccccc21` [BENOMYL], the inhibition of growth at 300 µM came to 57% in the test with Diaporthe ampelina [17], 77% in the test on Fusarium oxysporum [8], 66% in test [19] and 33% in the test on Colletotrichum acutatum [3]. Further, the “growth inhibition (GI)” value in the test with Phomopsis obscurans [18] and with Botrytis cinerea [6] was “Active” each time. For the same compound, in the test on Colletotrichum fragariae [2], the “growth inhibition (GI)” value is on record as 76%.

`COc1c2ccoc2cc2oc(=O)ccc12` [BERGAPTEN]: in the test on Fusarium solani, the IC50 is 27.7 µM. The compound also came in with an Activity with Colletotrichum acutatum [14] of 15%. In the test on Phomopsis obscurans [5], the inhibition of growth at 30 µM worked out at 80%. Besides, the result in test [15] was Active. Moreover, the “growth inhibition (GI)” value in the test on Diaporthe ampelina [20] was “Active”.

Regarding `O=C1C2CC=CCC2C(=O)N1SC(Cl)(Cl)Cl` (configuration not stated) [CAPTAN], the “growth inhibition (GI)” value in the test on Phomopsis obscurans [18] and in the test with Diaporthe ampelina [20] was “Active” throughout. The inhibition of growth at 300 µM in the test with Fusarium oxysporum [8] was 100%.

`Cn1c(-c2ccc3c(c2)OCO3)cc(=O)c2ccccc21` [GRAVEOLINE]: the inhibition of growth at 100 µM with Phomopsis obscurans [7] was 100%. The inhibition of growth at 300 µM in the test with Fusarium oxysporum [8] came to 44%. For the same compound, the “growth inhibition (GI)” value in the test with Colletotrichum fragariae [2] was “Active”. Also, the result in the test with Botrytis cinerea [9] and with Diaporthe ampelina [16] was Active.

For `COc1ccc2ccc(=O)oc2c1` [HERNIARIN], the outcome (with Fusarium oxysporum [21]; in the test with Botrytis cinerea [9]; in test [15]; in the test on Diaporthe ampelina [16]) was Active. For the same compound, the inhibition of growth at 300 µM in the test on Colletotrichum fragariae [22] is 21%. Also, in the test with Botrytis cinerea [11], the “growth inhibition (GI)” value was “Active”. Besides, the Activity with Colletotrichum acutatum [14] stood at 15%.

Regarding `COc1cc2nc3occc3c(OC)c2cc1OC` [KOKUSAGININE], the “growth inhibition (GI)” value with Colletotrichum fragariae [2] and with Diaporthe ampelina [4] was “Active” in each case. Further, the figures for the inhibition of growth at 300 µM (in test [19]; with Phomopsis obscurans [10]) were 50% and 100%, respectively. In addition, the inhibition of growth at 30 µM in the test with Phomopsis obscurans [5] worked out at 80%.

In the case of `COc1c2occc2cc2ccc(=O)oc12` [METHOXSALEN], the inhibition of growth at 300 µM in the test on Colletotrichum fragariae [22] was found to be 29%; in the test with Fusarium oxysporum [8] it was 50%; with Phomopsis obscurans [10] it was 100%. Also, in the test on Fusarium solani, the IC50 worked out at 125 µM. For the same compound, the “growth inhibition (GI)” value with Botrytis cinerea [11] and in the test on Diaporthe ampelina [20] was “Active” in each case. The compound further showed an Activity with Colletotrichum acutatum [14] of 15%. The inhibition of growth at 30 µM with Phomopsis obscurans [5] was found to be 80%. In addition, in test [15], the outcome was Active.

As for `O=c1ccc2ccc(O)cc2o1` [UMBELLIFERONE], the result (with Phomopsis obscurans [12]; in the test with Botrytis cinerea [13]; in test [15]; in the test with Diaporthe ampelina [16]) was Active. Moreover, the Activity in the test with Colletotrichum acutatum [14] was determined as 15%.
